Measured values reported in ChEMBL document CHEMBL4402518, “Identification of Novel Medulloblastoma Cell-Targeting Peptides for Use in Selective Chemotherapy Drug Delivery” (J Med Chem, 2020).
Each block holds one compound with its values, some of them ahead of it. Active and inactive are the calls of the source. No cut-off for these calls is given here. Peptide text beside a SMILES is read from it. * marks the point of attachment. Glutaryl(5-(14-O-Dox)) = COc1cccc2c1C(=O)c1c(O)c3c(c(O)c1C2=O)C[C@@](O)(C(=O)COC(=O)CCCC(=O)*)C[C@@H]3O[C@H]1C[C@H](N)[C@H](O)[C@H](C)O1

Columns and labels:
[1] = Selectivity index, ratio of IC50 for human MRC5 cells to IC50 for human DaOY cells incubated for 72 hrs by AlamarBlue cell viability assay
[2] = system: Daoy; assay: Cytotoxicity against human DaOY cells assessed as reduction in cell viability incubated for 72 hrs by AlamarBlue cell viability assay; type: functional, cell-based
Method in brief: (§1)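 Cells treated at increasing concentrations, with viability read 72 hours post-treatment by alamar blue assay. Data are mean ± S.E.M. from 3 independent experiments.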

[3] = Stability in human serum incubated for up to 4 hrs by LC-MS/MS analysis; type: ADME, cell-free
[4] = Cytotoxicity against human NHA cells assessed as reduction in cell viability incubated for 72 hrs by AlamarBlue cell viability assay; type: cell-based; method in brief: as §1
[5] = Stability in human serum at 250 uM incubated for up to 4 hrs MALDI-TOF analysis; type: ADME, cell-free
[6] = Drug uptake in human DaOY cells assessed as primary life time at 0.25 uM measured after 3 hrs by fluorescence live imaging microscopy analysis; type: ADME, cell-based
[7] = Drug uptake in human DaOY cells assessed as drug internalization at 0.25 uM pretreated with actin polymerization inhibitor/macropinocytosis inhibitor, cytochalasin D 1 hr prior to compound addition and measured after 3 hrs by flow cytometry; type: ADME, cell-based
Method in brief: (§2)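 To probe endocytic routes, cells were first pre-treated with non-toxic concentrations of one of four inhibitors before compound exposure. The inhibitors were genistein (caveolae), cytochalasin D (actin/macropinocytosis), amiloride hydrochloride (caveolae/macropinocytosis) and chlorpromazine hydrochloride (clathrin).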

[8] = Drug uptake in human DaOY cells assessed as secondary lifetime at 0.25 uM measured after 3 hrs by fluorescence live imaging microscopy analysis; type: ADME, cell-based
[9] = Drug uptake in human DaOY cells assessed as drug internalization at 0.25 uM measured after 3 hrs by flow cytometry; type: ADME, cell-based
[10] = Drug uptake in human DaOY cells assessed as drug localization by measuring punctuate pattern of expression throughout cell cytoplasm, perinuclear and nuclear region at 0.25 uM measured after 15 to 30 mins by confocal microscopy; type: ADME, cell-based
[11] = Ratio of IC50 of compound to IC50 of doxorubicin for cytotoxicity against human NHA cells assessed as reduction in cell viability incubated for 72 hrs by AlamarBlue cell viability assay; type: cell-based; conditions: read-out: Ratio IC50
[12] = Stability in mouse serum incubated for up to 4 hrs by LC-MS/MS analysis; type: ADME, cell-free
[13] = system: MRC5; assay: Cytotoxicity against human MRC5 cells assessed as reduction in cell viability incubated for 72 hrs by AlamarBlue cell viability assay; type: cell-based; conditions: MRC5, 72 h; method in brief: as §1
[14] = Stability in mouse serum at 250 uM incubated for up to 4 hrs MALDI-TOF analysis; type: ADME, cell-free
[15] = Ratio of IC50 of compound to IC50 of doxorubicin for cytotoxicity against human MRC5 cells assessed as reduction in cell viability incubated for 72 hrs by AlamarBlue cell viability assay; type: cell-based; conditions: read-out: Ratio IC50
[16] = Drug uptake in human DaOY cells assessed as drug internalization at 0.25 uM measured after 15 to 60 mins by confocal microscopy; type: ADME, cell-based
[17] = Selectivity index, ratio of IC50 for human NHA cells to IC50 for human DaOY cells incubated for 72 hrs by AlamarBlue cell viability assay
[18] = Stability of the compound in water using C-terminal FITC-labeled compound; type: physicochemical; conditions: buffer
[19] = Solubility of the compound in water using C-terminal FITC-labeled compound; type: physicochemical; conditions: buffer
[20] = Drug uptake in human DaOY cells assessed as drug internalization at 0.25 to 100 uM incubated for 24 hrs using C-terminal FITC labeled compound by confocal microscopy; type: ADME, cell-based
Method in brief: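 Medulloblastoma cells exposed 24 h to fluorescently labelled peptide at 0.25 μM, 25 μM and 100 μM, then imaged by confocal microscopy. Cell membrane stained red, nucleus blue, peptide green. Untreated cells served as control.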

[21] = system: Daoy; assay: Binding affinity to human DaOY cell surface measured after 15 mins incubation using C-terminal FITC labeled compound by Live cell confocal microscopy; type: cell-based
[22] = Drug uptake in human DaOY cells assessed as drug internalization at 0.1 to 1000 uM incubated for 24 hrs using C-terminal FITC-labeled compound by flow cytometry; type: ADME, cell-based
Method in brief: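 FITC-labelled peptide at differing concentrations for 24 h, then cell-associated green fluorescence intensity measured by flow cytometry. Cells given non-fluorescent peptide served as control; n = 3 independent experiments.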

[23] = system: Daoy; assay: Cytotoxicity against human DaOY cells assessed as reduction in cell viability incubated for 72 hrs; type: cell-based; method in brief: as §1
[24] = Cytotoxicity against human NHA cells assessed as reduction in cell viability incubated for 72 hrs; type: cell-based; method in brief: as §1
[25] = system: MRC5; assay: Cytotoxicity against human MRC5 cells assessed as reduction in cell viability incubated for 72 hrs; type: cell-based; conditions: mrc5, 72 h; method in brief: as §1
[26] = Drug uptake in human DaOY cells assessed as drug internalization at 0.25 uM pretreated with clathrin-mediated endocytosis inhibitor, chlorpromazine hydrochloride 1 hr prior to compound addition and measured after 3 hrs by flow cytometry; type: ADME, cell-based; method in brief: as §2
[27] = Drug uptake in human DaOY cells assessed as drug localization in nucleus at 0.25 uM pretreated with actin polymerization inhibitor/macropinocytosis inhibitor, cytochalasin D 1 hr prior to compound addition and measured after 3 hrs by fluorescence live imaging microscopy analysis; type: ADME, cell-based
[28] = Drug uptake in human DaOY cells assessed as drug localization in cytoplasm at 0.25 uM pretreated with actin polymerization inhibitor/macropinocytosis inhibitor, cytochalasin D 1 hr prior to compound addition and measured after 3 hrs by fluorescence live imaging microscopy analysis; type: ADME, cell-based
[29] = Drug uptake in human DaOY cells assessed as drug localization in perinuclear and nuclear regions of cell at 0.25 uM measured after 15 to 30 mins by confocal microscopy; type: ADME, cell-based
[30] = Drug uptake in human DaOY cells assessed as drug localization in nucleus at 0.25 uM measured after 3 hrs by […]; type: ADME, cell-based
[31] = Drug uptake in human DaOY cells assessed as drug internalization at 0.25 uM pretreated with caveloae/macropinocytosis inhibitor, amiloride hydrochloride 1 hr prior to compound addition and measured after 3 hrs by flow cytometry; type: ADME, cell-based; method in brief: as §2
[32] = Drug uptake in human DaOY cells assessed as drug internalization at 0.25 uM pretreated with caveloae-uptake inhibitor, genistein 1 hr prior to compound addition and measured after 3 hrs by flow cytometry; type: ADME, cell-based; method in brief: as §2

- Stability [3]: Stable
- Stability [5]: Stable
- Time [6]: 4.3 nanoseconds
- Drug uptake [7]: Not Active
- Time [8]: 1.3 nanoseconds
- Drug uptake [9]: Active
- Drug uptake [10]: Active
- Stability [12]: Stable
- Stability [14]: Stable
- Drug uptake [16]: Active
Compound: COc1cccc2c1C(=O)c1c(O)c3c(c(O)c1C2=O)C[C@@](O)(C(=O)COC(=O)CCCC(=O)N[C@@H](Cc1ccccc1)C(=O)N[C@@H](CO)C(=O)N[C@@H](CCCNC(=N)N)C(=O)N1CCC[C@H]1C(=O)N[C@@H](C)C(=O)N[C@@H](Cc1ccccc1)C(=O)N[C@@H](CC(C)C)C(=O)O)C[C@@H]3O[C@H]1C[C@H](N)[C@H](O)[C@H](C)O1 ({Glutaryl(5-(14-O-Dox))}-FSRPAFL-OH)
- Ratio IC50 [1]: 430.2
- IC50 [2]: 25 nM
- IC50 [4]: 842 nM
- selectivity ratio at 72 h [11]: > 7.4
- IC50 [13]: 10800 nM
- selectivity ratio at 72 h [15]: > 72
- Ratio IC50 [17]: 33.7

- Stability [18]: Stable
- solubility [19]: Soluble
- Drug uptake [20]: Active
- Drug uptake [22]: Active
Compound: H-FSRPAFL-OH
- Activity [21]: Active
- Activity [23]: Non-Toxic
- Activity [24]: Non-Toxic
- Activity [25]: Non-Toxic

Compound: COc1cccc2c1C(=O)c1c(O)c3c(c(O)c1C2=O)C[C@@](O)(C(=O)COC(=O)CCCC(=O)N[C@H](C(=O)NCC(=O)NCC(=O)N[C@@H](CC(C)C)C(=O)N[C@@H](CO)C(=O)N[C@@H](Cc1c[nH]cn1)C(=O)N[C@@H](CCCNC(=N)N)C(=O)O)C(C)C)C[C@@H]3O[C@H]1C[C@H](N)[C@H](O)[C@H](C)O1 ({Glutaryl(5-(14-O-Dox))}-VGGLSHR-OH)
- IC50 [2]: 130 nM

- Drug uptake [26]: Active
- Time [6]: 4.3 nanoseconds
- Drug uptake [7]: Active
- Drug uptake [27]: Active
- Drug uptake [28]: Active
- Time [8]: 1.3 nanoseconds
- Drug uptake [29]: Active
- Drug uptake [16]: Active
- Drug uptake [30]: Active
- Drug uptake [31]: Active
- Drug uptake [32]: Active
Compound: COc1cccc2c1C(=O)c1c(O)c3c(c(O)c1C2=O)C[C@@](O)(C(=O)CO)C[C@@H]3O[C@H]1C[C@H](N)[C@H](O)[C@H](C)O1 [DOXORUBICIN]
- Ratio IC50 [1]: 16.8
- IC50 [2]: 8.8 nM
- IC50 [4]: 113 nM
- IC50 [13]: 148 nM
- Ratio IC50 [17]: 12.8
